Converted amounts (≈) assume the structure as drawn.
What was measured:
Format in all cases: functional
Aspergillus fumigatus = assay: Antifungal activity against Aspergillus fumigatus after 16 to 18 hrs by serial dilution method; details: for MIC: Aspergillus fumigatus
Aspergillus flavus = assay: Antifungal activity against Aspergillus flavus after 16 to 18 hrs by serial dilution method; details: for MIC: Aspergillus flavus
In short: (§1)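 The test compound was dissolved in DMF and serially diluted. A standard drop of the prepared microbial culture was added to each dilution, and tubes were incubated at 37 °C for 16–18 h. MIC was taken as the highest dilution that stayed clear with no visible turbidity.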

Talaromyces marneffei = assay: Antifungal activity against Penicillium marneffei after 16 to 18 hrs by serial dilution method; details: for MIC: Talaromyces marneffei; in short: as §1
Klebsiella pneumoniae = assay: Antibacterial activity against Klebsiella pneumoniae after 16 to 18 hrs by serial dilution method; details: for MIC: Klebsiella pneumoniae
[1] = test system: Trichophyton mentagrophytes; assay: Antifungal activity against Trichophyton mentagrophytes after 16 to 18 hrs by serial dilution method; details: for MIC: Trichophyton mentagrophytes
Staphylococcus aureus = assay: Antibacterial activity against Staphylococcus aureus after 16 to 18 hrs by serial dilution method; details: for MIC: Staphylococcus aureus; in short: as §1
Pseudomonas aeruginosa = assay: Antibacterial activity against Pseudomonas aeruginosa after 16 to 18 hrs by serial dilution method; details: for MIC: Pseudomonas aeruginosa; in short: as §1
Escherichia coli = assay: Antibacterial activity against Escherichia coli after 16 to 18 hrs by serial dilution method; details: for MIC: Escherichia coli; in short: as §1

SMILES | MIC (Aspergillus fumigatus) | MIC (Aspergillus flavus) | MIC (Talaromyces marneffei) | MIC (Klebsiella pneumoniae) | MIC [1] | MIC (Staphylococcus aureus) | MIC (Pseudomonas aeruginosa) | MIC (Escherichia coli) | inhibition zone (IZ) (Aspergillus fumigatus) | inhibition zone (IZ) (Aspergillus flavus) | inhibition zone (IZ) (Talaromyces marneffei) | inhibition zone (IZ) (Klebsiella pneumoniae) | inhibition zone (IZ) [1] | inhibition zone (IZ) (Staphylococcus aureus) | inhibition zone (IZ) (Pseudomonas aeruginosa) | inhibition zone (IZ) (Escherichia coli)
Clc1ccc(CSc2nnc(-c3ccccc3COc3ccc(Cl)cc3)o2)cc1 | 12.5 µg/mL (≈ 28.2 µM) | 12.5 µg/mL (≈ 28.2 µM) | 12.5 µg/mL (≈ 28.2 µM) | 12.5 µg/mL (≈ 28.2 µM) | 12.5 µg/mL (≈ 28.2 µM) | 12.5 µg/mL (≈ 28.2 µM) | 12.5 µg/mL (≈ 28.2 µM) | 12.5 µg/mL (≈ 28.2 µM) | 11 mm | 11 mm | 11 mm | 11 mm | 11 mm | 11 mm | 11 mm | 11 mm
Cc1cccc(CSc2nnc(-c3ccccc3COc3ccc(Cl)cc3)o2)c1 | 12.5 µg/mL (≈ 29.6 µM) | 12.5 µg/mL (≈ 29.6 µM) | 12.5 µg/mL (≈ 29.6 µM) | 12.5 µg/mL (≈ 29.6 µM) | 12.5 µg/mL (≈ 29.6 µM) | 12.5 µg/mL (≈ 29.6 µM) | 12.5 µg/mL (≈ 29.6 µM) | 12.5 µg/mL (≈ 29.6 µM) | 11 mm | 11 mm | 11 mm | 11 mm | 11 mm | 11 mm | 11 mm | 11 mm
Cc1ccccc1OCc1ccccc1-c1nnc(-c2cccnc2Cl)o1 |  |  |  | 12.5 µg/mL (≈ 33.1 µM) |  | 12.5 µg/mL (≈ 33.1 µM) | 12.5 µg/mL (≈ 33.1 µM) | 12.5 µg/mL (≈ 33.1 µM) |  |  |  | 11 mm |  | 11 mm | 11 mm | 11 mm
Cc1cccc(OCc2ccccc2-c2nnc(-c3cccnc3Cl)o2)c1 |  |  |  | 12.5 µg/mL (≈ 33.1 µM) |  | 12.5 µg/mL (≈ 33.1 µM) | 12.5 µg/mL (≈ 33.1 µM) | 12.5 µg/mL (≈ 33.1 µM) |  |  |  | 11 mm |  | 11 mm | 11 mm | 11 mm
Cc1ccc(OCc2ccccc2-c2nnc(-c3cccnc3Cl)o2)cc1 |  |  |  | 12.5 µg/mL (≈ 33.1 µM) |  | 12.5 µg/mL (≈ 33.1 µM) | 12.5 µg/mL (≈ 33.1 µM) | 12.5 µg/mL (≈ 33.1 µM) |  |  |  | 11 mm |  | 11 mm | 11 mm | 11 mm
Clc1ccc(OCc2ccccc2-c2nnc(-c3cccnc3Cl)o2)cc1 |  |  |  | 12.5 µg/mL (≈ 31.4 µM) |  | 12.5 µg/mL (≈ 31.4 µM) | 12.5 µg/mL (≈ 31.4 µM) | 12.5 µg/mL (≈ 31.4 µM) |  |  |  | 11 mm |  | 11 mm | 11 mm | 11 mm
O=C(O)c1cn(C2CC2)c2cc(N3CCNCC3)c(F)cc2c1=O [CIPROFLOXACIN] |  |  |  | 1.56 µg/mL (≈ 4.71 µM) |  |  |  |  |  |  |  | 22 mm |  | 30 mm | 25 mm | 

The next lines start with results.

MIC (Aspergillus fumigatus) | MIC (Aspergillus flavus) | MIC (Talaromyces marneffei) | MIC (Klebsiella pneumoniae) | MIC [1] | MIC (Staphylococcus aureus) | MIC (Pseudomonas aeruginosa) | MIC (Escherichia coli) | SMILES | inhibition zone (IZ) (Aspergillus fumigatus) | inhibition zone (IZ) (Aspergillus flavus) | inhibition zone (IZ) (Talaromyces marneffei) | inhibition zone (IZ) (Klebsiella pneumoniae) | inhibition zone (IZ) [1] | inhibition zone (IZ) (Staphylococcus aureus) | inhibition zone (IZ) (Pseudomonas aeruginosa) | inhibition zone (IZ) (Escherichia coli)
12.5 µg/mL (≈ 29.6 µM) | 12.5 µg/mL (≈ 29.6 µM) | 12.5 µg/mL (≈ 29.6 µM) | 12.5 µg/mL (≈ 29.6 µM) | 12.5 µg/mL (≈ 29.6 µM) | 12.5 µg/mL (≈ 29.6 µM) | 12.5 µg/mL (≈ 29.6 µM) | 12.5 µg/mL (≈ 29.6 µM) | Cc1ccc(OCc2ccccc2-c2nnc(SCc3ccc(Cl)cc3)o2)cc1 | 11 mm | 11 mm | 11 mm | 11 mm | 11 mm | 11 mm | 11 mm | 11 mm
6.25 µg/mL (≈ 15.5 µM) | 12.5 µg/mL (≈ 31.1 µM) | 12.5 µg/mL (≈ 31.1 µM) | 12.5 µg/mL (≈ 31.1 µM) | 12.5 µg/mL (≈ 31.1 µM) | 12.5 µg/mL (≈ 31.1 µM) | 12.5 µg/mL (≈ 31.1 µM) | 12.5 µg/mL (≈ 31.1 µM) | Cc1cccc(CSc2nnc(-c3ccccc3COc3ccccc3C)o2)c1 | 16 mm | 11 mm | 11 mm | 11 mm | 11 mm | 11 mm | 11 mm | 11 mm
6.25 µg/mL (≈ 15.5 µM) | 12.5 µg/mL (≈ 31.1 µM) | 12.5 µg/mL (≈ 31.1 µM) | 12.5 µg/mL (≈ 31.1 µM) | 12.5 µg/mL (≈ 31.1 µM) | 12.5 µg/mL (≈ 31.1 µM) | 12.5 µg/mL (≈ 31.1 µM) | 12.5 µg/mL (≈ 31.1 µM) | Cc1cccc(CSc2nnc(-c3ccccc3COc3cccc(C)c3)o2)c1 | 16 mm | 11 mm | 11 mm | 11 mm | 11 mm | 11 mm | 11 mm | 11 mm
12.5 µg/mL (≈ 31.1 µM) | 12.5 µg/mL (≈ 31.1 µM) | 12.5 µg/mL (≈ 31.1 µM) | 12.5 µg/mL (≈ 31.1 µM) | 12.5 µg/mL (≈ 31.1 µM) | 12.5 µg/mL (≈ 31.1 µM) | 12.5 µg/mL (≈ 31.1 µM) | 12.5 µg/mL (≈ 31.1 µM) | Cc1ccc(OCc2ccccc2-c2nnc(SCc3cccc(C)c3)o2)cc1 | 11 mm | 11 mm | 11 mm | 11 mm | 11 mm | 11 mm | 11 mm | 11 mm
6.25 µg/mL | 3.12 µg/mL | 6.25 µg/mL |  | 3.12 µg/mL |  |  |  | Cc1cc(C2CCCCC2)n(O)c(=O)c1.NCCO [CICLOPIROX OLAMINE] | 25 mm | 25 mm | 20 mm |  | 27 mm |  |  | 

Reference: ChEMBL document CHEMBL1275272, “Synthesis, characterization and antimicrobial activity of some disubstituted 1,3,4-oxadiazoles carrying 2-(aryloxymethyl)phenyl moiety” (2010)
